The results in this text go back to ChEMBL document CHEMBL1149822, “Synthesis, antimicrobial and anti-inflammatory activities of some 1,2,4-triazolo[3,4-b][1,3,4]thiadiazoles and 1,2,4-triazolo[3,4-b][1,3,4]thiadiazines bearing trichlorophenyl moiety” (2008).

The test system of assay [1] is Trichophyton mentagrophytes. Nature of the assay: Antifungal activity against Trichophyton mentagrophytes by serial plate dilution method. It is filed as functional.
The test system of assay [2] is Trichophyton mentagrophytes. Put plainly: Antifungal activity against Trichophyton mentagrophytes at 3.125 ug/ml after 3 to 4 days. It counts as functional. The conditions noted are these: read-out: IZ. Summed up:
(§1)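 Agar of peptone 1 g, D-glucose 4 g and agar 2 g per 100 mL water, pH 5.7, was lawned with a fungal spore suspension in normal saline. The excess was decanted and plates were dried at 37 °C for 1 h. Wells were punched and compounds in DMSO were added, with a DMSO control. Plates were run in triplicate at 37 °C for 3–4 days, and the inhibition zone diameter was measured.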

Assay [3] relates to Aspergillus fumigatus. Nature of the assay: Antifungal activity against Aspergillus fumigatus NCIM 902 by serial plate dilution method. It is filed as functional.
Assay [4] concerns Talaromyces marneffei. Put plainly: Antifungal activity against Penicillium marneffei by serial plate dilution method. It is filed as functional. The gist of the method: as §1
In assay [5] the test system is Talaromyces marneffei. Put plainly: Antifungal activity against Penicillium marneffei at […] ug/ml after 3 to 4 days. It is filed as functional. The conditions noted are these: read-out: IZ.
Assay [6] deals with Aspergillus fumigatus. Nature of the assay: Antifungal activity against Aspergillus fumigatus NCIM 902 at […] ug/ml after 3 to 4 days. It is filed as functional. Conditions: read-out: IZ.
For assay [7], the system named is Aspergillus flavus. Nature of the assay: Antifungal activity against Aspergillus flavus NCIM 524 by serial plate dilution method. It is filed as functional. The gist of the method: as §1
Assay [8] has as its system Aspergillus flavus. Put plainly: Antifungal activity against Aspergillus flavus NCIM 524 at 3.125 ug/ml after 3 to 4 days. It counts as functional. The conditions noted are these: read-out: IZ. Summed up:
as §1

In assay [9] the test system is Pseudomonas aeruginosa. Nature of the assay: Antibacterial activity against Pseudomonas aeruginosa ATTC 27853 after 16 to 18 hrs by serial plate dilution method. It is filed as functional. The conditions noted are these: ATCC27853. The gist of the method: (§2)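 Serial dilutions were made in Mueller-Hinton broth in tubes, adjusted to […] with phosphate buffer, and inoculated with a standardized bacterial suspension. Tubes were incubated at 37 °C for 16–18 h. MIC was taken as the lowest concentration with no visible growth.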

Assay [10] relates to Trichophyton mentagrophytes. Put plainly: Antifungal activity against Trichophyton mentagrophytes at 12 ug/ml after 3 to 4 days. It counts as functional. Conditions: read-out: IZ. The gist of the method:
as §1

The subject of assay [11] is Staphylococcus aureus. Nature of the assay: Antibacterial activity against Staphylococcus aureus ATTC 25923 after 16 to 18 hrs by serial plate dilution method. It counts as functional. Summed up:
as §2

Assay [12] relates to Rattus norvegicus. Put plainly: Antiinflammatory activity against carrageenan-induced paw oedema in albino rat at 50 mg/kg, po relative to control. It counts as functional. The gist of the method: (§3)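 Albino rats of 180–250 g were fasted 18 h and placed in groups of six. Samples were suspended in 2% w/v acacia mucilage, and the vehicle group served as control. 30 min after dosing, carrageenan (1 mg mL⁻¹, 0.1 mL) was injected subcutaneously into the right hind paw. Paw volume was measured immediately and at 3 h, and % oedema inhibition was calculated versus vehicle controls.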
(In general: In the carrageenan paw model, swelling and tenderness develop within hours.)

The subject of assay [13] is Staphylococcus aureus. Put plainly: Antibacterial activity against Staphylococcus aureus ATTC 25923 at 12 ug/ml after 3 to 4 days. The conditions noted are these: read-out: IZ. It counts as functional. Summed up: (§4)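 Agar well diffusion. Plates were seeded with a bacterial suspension, the excess was decanted and plates were dried at 37 °C for 1 h. Wells were punched and compounds in DMSO were added, with DMSO wells as control. Plates were run in triplicate at 37 °C for 3–4 days and zones of inhibition were scored.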

Assay [14] deals with Klebsiella pneumoniae. Put plainly: Antibacterial activity against Klebsiella pneumoniae after 16 to 18 hrs by serial plate dilution method. It counts as functional. The gist of the method:
as §2

The subject of assay [15] is Aspergillus flavus. Nature of the assay: Antifungal activity against Aspergillus flavus NCIM 524 at 12 ug/ml after 3 to 4 days. It is filed as functional. Conditions: read-out: IZ. The gist of the method: as §1
Assay [16] deals with Klebsiella pneumoniae. Nature of the assay: microbe, parasite or virus in culture. The conditions noted are these: read-out: IZ. It counts as functional.
The test system of assay [17] is Escherichia coli. Put plainly: Antibacterial activity against Escherichia coli ATTC 25922 after 16 to 18 hrs by serial plate dilution method. It counts as functional. The conditions noted are these: ATCC25922. Summed up:
as §2

Assay [18] deals with Escherichia coli. Nature of the assay: Antibacterial activity against Escherichia coli ATTC 25922 at 12 ug/ml after 3 to 4 days. It is filed as functional. Conditions: ATCC25922, read-out: IZ. Summed up:
as §4

Assay [19] has as its system Pseudomonas aeruginosa. Nature of the assay: microbe, parasite or virus in culture. It counts as functional. Conditions: ATCC27853, read-out: IZ.
The subject of assay [20] is Rattus norvegicus. Nature of the assay: Antiinflammatory activity against carrageenan-induced paw oedema in albino rat at 1.5 mg/kg, po, relative to control. It is filed as functional. The gist of the method:
as §3

Assay [21] concerns Escherichia coli. Put plainly: microbe, parasite or virus in culture. Conditions: ATCC25922, read-out: IZ. It is filed as functional.
The subject of assay [22] is Aspergillus flavus. Nature of the assay: Antifungal activity against Aspergillus flavus NCIM 524 at […] ug/ml after 3 to 4 days. The conditions noted are these: read-out: IZ. It counts as functional.
In assay [23] the test system is Staphylococcus aureus. Put plainly: Antibacterial activity against Staphylococcus aureus ATTC 25923 at […] ug/ml after 3 to 4 days. It counts as functional. Conditions: read-out: IZ.
Assay [24] concerns Pseudomonas aeruginosa. Put plainly: Antibacterial activity against Pseudomonas aeruginosa ATTC 27853 at 12 ug/ml after 3 to 4 days. It is filed as functional. The conditions noted are these: ATCC27853, read-out: IZ. Summed up:
as §4

In assay [25] the test system is Trichophyton mentagrophytes. Put plainly: Antifungal activity against Trichophyton mentagrophytes at […] ug/ml after 3 to 4 days. It counts as functional. Conditions: read-out: IZ.
Assay [26] deals with Staphylococcus aureus. Put plainly: microbe, parasite or virus in culture. The conditions noted are these: read-out: IZ.

Converted amounts (≈) assume the structure as drawn.

Usually MIC stands for the smallest concentration in the dilution series that meets the test's criterion for growth inhibition. A low value points to inhibition by little substance. Consider `Cc1cc(C2CCCCC2)n(O)c(=O)c1.NCCO` [CICLOPIROX OLAMINE], for which the MIC in assay [1] turned out to be 3.12 µg/mL; in assay [3] it was 6.25 µg/mL; in [4] it was 6.25 µg/mL; in assay [7], 3.12 µg/mL. The zone of inhibition at 3.125 µg/mL in assay [2] is 27 mm; in assay [8], 25 mm. Further, the zone of inhibition at 6.25 µg/mL in assay [5] and in assay [6] was 16 mm in each case.
The term inhibition in vivo denotes the share of the control response that was lost under treatment. Lower therefore signals a weak effect. As to `Cc1ccc(-c2nn3c(-c4cc(Cl)cc(Cl)c4Cl)nnc3s2)cc1`, the MIC in assay [1] was found to be 12 µg/mL (≈ 30.3 µM); in assay [9], 6.25 µg/mL (≈ 15.8 µM); in assay [3] it was 6.25 µg/mL (≈ 15.8 µM); in [11], 12 µg/mL (≈ 30.3 µM); in assay [4], 6.25 µg/mL (≈ 15.8 µM); in assay [14], 6.25 µg/mL (≈ 15.8 µM). Besides, the MIC in [7] and in [17] was 12 µg/mL (≈ 30.3 µM) throughout. The zone of inhibition at 12 µg/mL in [10], in [13], in [15] and in [18] was 11 mm in each case. The zone of inhibition at 6.25 µg/mL in assay [5], in assay [6], in assay [16] and in [19] was 16 mm throughout. Moreover, testing at 50 mg/kg in [12] gave an inhibition in vivo of 22.6%.
As to `COc1ccc2c(c1)c(CC(=O)O)c(C)n2C(=O)c1ccc(Cl)cc1` [INDOMETHACIN], in assay [20], the inhibition in vivo at 1.5 mg/kg stood at 59.7%.
Take `Clc1cc(Cl)c(Cl)c(-c2nnc3sc(-c4cccc5ncccc45)nn23)c1`: the MIC stood at 6.25 µg/mL (≈ 14.4 µM) in [1]; 12 µg/mL (≈ 27.7 µM) in assay [9]; 6.25 µg/mL (≈ 14.4 µM) in assay [3]; 6.25 µg/mL (≈ 14.4 µM) in assay [11]; 6.25 µg/mL (≈ 14.4 µM) in assay [4]; 6.25 µg/mL (≈ 14.4 µM) in assay [14]. In addition, the MIC in assay [7] and in assay [17] was 6.25 µg/mL (≈ 14.4 µM) throughout. The zone of inhibition at 6.25 µg/mL in assay [21], in assay [5], in assay [22], in assay [6], in assay [23] and in assay [16] was 16 mm throughout. Also, the zone of inhibition at 6.25 µg/mL in assay [25] amounted to 16 mm. The compound also came in with an inhibition in vivo at 50 mg/kg in assay [12] of 9.67%. For the same compound, the zone of inhibition at 12 µg/mL in assay [24] came out at 11 mm.
For `O=C(O)c1cn(C2CC2)c2cc(N3CCNCC3)c(F)cc2c1=O` [CIPROFLOXACIN], the zone of inhibition at 6.25 µg/mL in assay [21], in [16] and in [19] was 16 mm throughout. Besides, the MIC was 1.56 µg/mL (≈ 4.71 µM) in assay [11] and 6.25 µg/mL (≈ 18.9 µM) in [14]. For the same compound, the zone of inhibition at 1.56 µg/mL in assay [26] stood at 22 mm.
